“And” between values parts separate entries of the source, which are not always exact repeats. Equal values may be shown once. The source made the active and inactive calls. The rule behind the calls is not given here.
Assays:
Type in all cases: functional
[1] = tested on: Mus musculus; assay: Analgesic activity, 30 min after subcutaneous administration of the compound, in mice
[2] = species on record: Mus musculus; assay: Antagonist activity in mouse vas deferens preparation.
[3] = species on record: Cavia porcellus; assay: Agonist activity in guinea pig ileum preparation
Method in brief: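 Electrically stimulated guinea pig ileum. Agonist IC50 is derived from concentration-response curves, with the number of experiments noted for each. In a separate run, tissue is depleted of functional μ receptors by preincubation with β-FNA before the agonist curve is repeated.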

[4] = tested on: Mus musculus; assay: Mice were intracerebroventricularly injected with 10 nmol and challenged with a 10 mg/kg subcutaneous dose of morphine sulfate; percentage of animals exhibiting analgesia was reported, after 0.5 hr
[5] = tested on: Mus musculus; assay: Mice were intracerebroventricularly injected with 10 nmol and challenged with a 10 mg/kg subcutaneous dose of morphine sulfate; percentage of animals exhibiting analgesia was reported, after 24 hr
[6] = tested on: Mus musculus; assay: Mice were intracerebroventricularly injected with 10 nmol and challenged with a 10 mg/kg subcutaneous dose of morphine sulfate; percentage of animals exhibiting analgesia was reported, after 2 hr
[7] = tested on: Mus musculus; assay: analgesic activity by tail-flick procedure, after intracerebroventricular administration in mice; Compound is inactive at 10 nmol/mouse
[8] = Irreversible antagonist activity is measured from the ratio of agonist activity (IC50) to that of the control (ethylketazocine).
Method in brief: (§1)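 Electrically stimulated guinea pig ileum or mouse vas deferens. Tissue is incubated 30 min with 200 nM compound, then washed 20 times. […] Number of experiments is noted.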

[9] = tested on: Mus musculus; assay: Analgesic activity by tail-flick procedure, after intracerebroventricular administration in mice. Compound is inactive at 10 nmol/mouse
[10] = Irreversible antagonist activity is measured from the ratio of agonist activity (IC50) to that of the control (morphine).; method in brief: as §1

Row | Compound | IC50 [2] | IC50 [3] | Dose [5] | Dose [6] | Ratio [8] | further results
1 | CN1CC[C@]23c4c5ccc(O)c4O[C@H]2[C@@H](O)C=C[C@H]3[C@H]1C5 [MORPHINE] |  |  |  |  |  | ED50 [1]: 2.8 nM mouse-1
2 | CC(C)C[C@@H](NC(=O)[C@H](Cc1ccccc1)NC(=O)CNC(=O)[C@@H](C)NC(=O)[C@@H](N)Cc1ccc(O)cc1)C(=O)O [DADLE] | 0.22 nM |  |  |  |  | 
3 | CCOc1ccc2c(c1)C1(C)CCN(CC3CC3)C(C2=O)C1C (configuration not stated) [ETHYLKETAZOCINE] |  | 1.6 nM |  |  |  | 
4 | O=C1C=CC2C3Cc4ccc(O)c5c4C2(CCN3CC2CC2)[C@H]1O5 (some centres not stated) | 300 nM | 300 nM | 67% | 60% | 0.82 | Dose [4]: 10%; ED50 [7]: inactive
5 | CN1CCC23c4c5ccc(O)c4O[C@H]2C(=O)C=CC3C1C5 (some centres not stated) | 47 nM | 108 nM | 67% | 80% | 0.92 | ED50 [9]: 11.1 nM mouse-1; Ratio [10]: 0.67 and 0.68

— ChEMBL document CHEMBL1122623, “Activities of morphinone and N-(cyclopropylmethyl)normorphinone at opioid receptors” (J Med Chem, 1984)
